For orientation: CC50 means the concentration at which the toxic effect on the cells reaches its halfway point.

We go through twelve compounds from ChEMBL document CHEMBL3817747 (J Med Chem, 2016).

Data set [1] in a line: Cytotoxicity against MDCK cells after 48 hrs by CellTiter 96 AQueous Non-Radioactive cell proliferation assay. The data set is classed as cell-based, Canis lupus familiaris. Conditions: dog. The essentials:
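MDCK cells (1 × 10^5 cells/mL) exposed to inhibitor without virus, same steps as the antiviral assay: 48 h at 37 °C, 5% CO2, viability by MTS-type reagent, absorbance at 490 nm. CC50 is the 50% cytotoxic concentration. Highest concentration tested was 100 μM.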

The nature of data set [2]: Prodrug conversion in rabbit serum assessed as formation of (3R,4R)-[3-((S)-1-Acetamido-2-ethylbutyl)-4-guanidinocyclopent-1-en-1-yl]phosphonic acid at 1 mM at 37 degC after 24 to 96 hrs by HPLC/ESI-HRMS analysis. The data set is classed as ADME, Oryctolagus cuniculus. Conditions: 1000 µM.

Take `CCC(CC)[C@H](NC(C)=O)[C@@H]1C[C@@H](P(=O)(O)O)C[C@H]1NC(=N)N`: in data set [1], the CC50 at 48 h was > 100 µM.
`CCOP(=O)(O)[C@@H]1C[C@@H]([C@@H](NC(C)=O)C(CC)CC)[C@H](NC(=N)N)C1`: in data set [1], the CC50 at 48 h is > 100 µM.
On the same count and under the same terms, in the case of `CCC(CC)[C@H](NC(C)=O)[C@@H]1C=C(P(=O)(O)O)C[C@H]1NC(=N)N` it was > 100 µM; in that of `CCCCCCOP(=O)(O)[C@@H]1C[C@@H]([C@@H](NC(C)=O)C(CC)CC)[C@H](NC(=N)N)C1`, > 100 µM; in that of `CCCCCCOP(=O)(O)C1=C[C@@H]([C@@H](NC(C)=O)C(CC)CC)[C@H](NC(=N)N)C1`, > 100 µM.
In the case of `CCOP(=O)(O)[C@H]1C[C@@H](NC(=N)N)[C@H]([C@@H](NC(C)=O)C(CC)CC)[C@@H]1O`, the CC50 at 48 h in data set [1] is > 100 µM.
As for `CCCCCCOP(=O)(O)[C@H]1C[C@@H](NC(=N)N)[C@H]([C@@H](NC(C)=O)C(CC)CC)[C@@H]1O`, the CC50 at 48 h in data set [1] was > 100 µM.
Same read-out and setting: in the case of `CCC(CC)[C@H](NC(C)=O)[C@@H]1[C@H](O)[C@@H](P(=O)(O)O)C[C@H]1NC(=N)N` it was > 100 µM.
For `CCOP(=O)(O)C1=C[C@@H]([C@@H](NC(C)=O)C(CC)CC)[C@H](NC(=N)N)C1`, the CC50 at 48 h in data set [1] is > 100 µM. Further, the Drug metabolism result in data set [2] is on record as “metabolite_notdetected”.
`CCC(CC)O[C@@H]1C=C(C(=O)O)C[C@H](N)[C@H]1NC(C)=O` [OSELTAMIVIR CARBOXYLATE]: the CC50 at 48 h in data set [1] was > 100 µM.
Regarding `CCC(CC)[C@H](NC(C)=O)[C@@H]1[C@H](O)[C@@H](C(=O)O)C[C@H]1NC(=N)N` [PERAMIVIR ANHYDROUS], the CC50 at 48 h in data set [1] was > 100 µM.
For `CC(=O)N[C@H]1[C@H]([C@H](O)[C@H](O)CO)OC(C(=O)O)=C[C@@H]1NC(=N)N` [ZANAMIVIR], the CC50 at 48 h in data set [1] is > 100 µM.
